Measured values published in ChEMBL document CHEMBL4699593, “Identification of 2,4-Disubstituted Imidazopyridines as Hemozoin Formation Inhibitors with Fast-Killing Kinetics and In Vivo Efficacy in the Plasmodium falciparum NSG Mouse Model” (J Med Chem, 2020).
Converted amounts (≈) assume the structure as drawn.

Legend:
Plasmodium falciparum [1] = experiment: Antiplasmodial activity against multidrug-sensitive asexual blood stage Plasmodium falciparum NF54 strain assessed as reduction in parasite growth after 72 hrs by NBT reagent based LDH assay; type: functional, organism-based; details: NF54, 72 h
[2] = Aqueous solubility of compound in phosphate buffer saline at pH 6.5 incubated for 20 hrs under shaking condition by shake-flask method based HPLC-DAD analysis; type: physicochemical; details: phosphate buffered saline
Summary of the method: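 Equilibrium aqueous solubility was measured at pH 6.5 using a miniaturized shake-flask method.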

Plasmodium falciparum [3] = experiment: Antiplasmodial activity against multidrug-resistant asexual blood stage Plasmodium falciparum K1 strain assessed as reduction in parasite growth after 72 hrs by NBT reagent based LDH assay; type: functional, organism-based; details: K1, 72 h
Summary of the method: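 Asexual blood-stage K1 (multidrug-resistant) parasites were read out by the parasite lactate dehydrogenase (pLDH) assay. […] Most individual values varied less than 2× (maximum 3×).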

CHO = experiment: Cytotoxicity against CHO cells assessed as reduction in cell viability by MTT assay; type: cell-based, Cricetulus griseus; details: chinese hamster
Summary of the method: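 Cytotoxicity was measured in Chinese hamster ovary (CHO) cells and reported as CC50. The selectivity index is CC50 divided by NF54 IC50.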

Work on `CN1CCN(C2CCN(c3nccc4[nH]c(C5CCCC5)nc34)CC2)CC1` yielded an IC50 (Plasmodium falciparum [1]) of over 10000 nM and a solubility thermodynamic at 20 h [2] of 170 µM (≈ 62.6 µg/mL).

For `CN1CCN(C2CCN(c3nccc4[nH]c(-c5ccc(F)c(C(F)(F)F)c5)nc34)CC2)CC1`, the IC50 (Plasmodium falciparum [1]) was 58 nM, the IC50 (Plasmodium falciparum [3]) was 80 nM and the solubility thermodynamic at 20 h [2] was 195 µM (≈ 90.2 µg/mL). The CC50 (CHO) was 4800 nM.

For `C[C@@H]1CN(c2nccc3[nH]c(-c4ccc(F)c(F)c4)nc23)C[C@H](C)N1`, the IC50 (Plasmodium falciparum [1]) was 76 nM, the IC50 (Plasmodium falciparum [3]) was 450 nM and the solubility thermodynamic at 20 h [2] was 190 µM (≈ 65.2 µg/mL). For the same compound, the CC50 (CHO) was 6500 nM.

`Fc1ccc(-c2nc3c(N4CCC(N5CCNCC5)CC4)nccc3[nH]2)cc1C(F)(F)F` showed an IC50 (Plasmodium falciparum [1]) of 36 nM, an IC50 (Plasmodium falciparum [3]) of 460 nM and a solubility thermodynamic at 20 h [2] of 200 µM (≈ 89.7 µg/mL). It also gave a CC50 (CHO) of 34000 nM.

For `Fc1ccc(-c2nc3c(N4CCN(CC(F)(F)F)CC4)nccc3[nH]2)cc1F`, the IC50 (Plasmodium falciparum [1]) was 2300 nM, the solubility thermodynamic at 20 h [2] was 10 µM (≈ 3.97 µg/mL) and the CC50 (CHO) was 39000 nM.

`CN1CCN(CC2CCN(c3nccc4[nH]c(-c5cc(F)cc(C(F)(F)F)c5)nc34)CC2)CC1` showed an IC50 (Plasmodium falciparum [1]) of 54 nM, an IC50 (Plasmodium falciparum [3]) of 89 nM and a solubility thermodynamic at 20 h [2] of 165 µM (≈ 78.6 µg/mL). The CC50 (CHO) was 3100 nM.

`CN1CCN(CC2CCN(c3nccc4[nH]c(-c5ccc(F)c(Cl)c5)nc34)CC2)CC1` showed an IC50 (Plasmodium falciparum [1]) of under 12 nM, an IC50 (Plasmodium falciparum [3]) of 25 nM and a solubility thermodynamic at 20 h [2] of 155 µM (≈ 68.7 µg/mL). For the same compound, the CC50 (CHO) was 850 nM.

`Fc1cc(F)cc(-c2nc3c(N4CCC(CN5CCC(F)(F)CC5)CC4)nccc3[nH]2)c1` gave an IC50 (Plasmodium falciparum [1]) of 200 nM, an IC50 (Plasmodium falciparum [3]) of 310 nM and a solubility thermodynamic at 20 h [2] of under 5 µM. For the same compound, the CC50 (CHO) was 26000 nM.

`CN1CCN([C@H]2CC[C@@H](Nc3nccc4[nH]c(-c5cc(F)cc(F)c5)nc34)CC2)CC1` gave an IC50 (Plasmodium falciparum [1]) of 160 nM, an IC50 (Plasmodium falciparum [3]) of 310 nM and a solubility thermodynamic at 20 h [2] of 200 µM (≈ 85.3 µg/mL). The CC50 (CHO) was 14000 nM.

In the case of `CN1CCN(CC2CCN(c3nccc4[nH]c(C5CCCC5)nc34)CC2)CC1`, the IC50 (Plasmodium falciparum [1]) is reported as 9300 nM and the solubility thermodynamic at 20 h [2] is reported as under 5 µM.

`COC(=O)c1cccc(-c2nc3c(N4CCC(N5CCN(C)CC5)CC4)nccc3[nH]2)c1` gave an IC50 (Plasmodium falciparum [1]) of 79 nM, an IC50 (Plasmodium falciparum [3]) of 280 nM and a CC50 (CHO) of 34000 nM.

`CN(C)C1CCN(c2nccc3[nH]c(-c4cccc(OC(F)(F)F)c4)nc23)CC1` showed an IC50 (Plasmodium falciparum [1]) of 140 nM, an IC50 (Plasmodium falciparum [3]) of 190 nM and a solubility thermodynamic at 20 h [2] of 180 µM (≈ 73 µg/mL).

`CN1CCN(CC2CCN(c3nccc4[nH]c(-c5cccc(C(=O)O)c5)nc34)CC2)CC1` gave an IC50 (Plasmodium falciparum [1]) of over 10000 nM, a solubility thermodynamic at 20 h [2] of 195 µM (≈ 84.7 µg/mL) and a CC50 (CHO) of over 50000 nM.

For `OCCN1CCN(c2nccc3[nH]c(-c4ccc(F)c(F)c4)nc23)CC1`, the IC50 (Plasmodium falciparum [1]) was 570 nM, the IC50 (Plasmodium falciparum [3]) was 1400 nM and the solubility thermodynamic at 20 h [2] was 95 µM (≈ 34.1 µg/mL).

Work on `CN1CCN(CC2CCN(c3nccc4[nH]c(-c5cccc(C(=O)N(C)C)c5)nc34)CC2)CC1` yielded an IC50 (Plasmodium falciparum [1]) of 1000 nM, a solubility thermodynamic at 20 h [2] of 180 µM (≈ 83.1 µg/mL) and a CC50 (CHO) of over 50000 nM.

`CN1CCN(CC2CCN(c3nccc4c3nc(-c3cc(F)cc(F)c3)n4C)CC2)CC1` showed an IC50 (Plasmodium falciparum [1]) of over 3000 nM and a solubility thermodynamic at 20 h [2] of 150 µM (≈ 66.1 µg/mL).

With `CN1CCN(CC2CCN(c3ncnc4[nH]c(-c5cc(F)cc(F)c5)nc34)CC2)CC1` the IC50 (Plasmodium falciparum [1]) was 1800 nM and the solubility thermodynamic at 20 h [2] was 55 µM (≈ 23.5 µg/mL).

Work on `CN1CCN(C2CCN(c3nccc4[nH]c(-c5cccc(C#N)c5)nc34)CC2)CC1` yielded an IC50 (Plasmodium falciparum [1]) of 110 nM, an IC50 (Plasmodium falciparum [3]) of 580 nM and a CC50 (CHO) of 16000 nM.

Work on `O=C1CN(c2nccc3[nH]c(-c4ccc(F)c(F)c4)nc23)CCN1` yielded an IC50 (Plasmodium falciparum [1]) of over 10000 nM and a solubility thermodynamic at 20 h [2] of under 5 µM.

In the case of `Fc1ccc(-c2nc3c(N4CCN(c5ccccc5)CC4)nccc3[nH]2)cc1F`, the IC50 (Plasmodium falciparum [1]) is reported as over 1000 nM.

Compound `CN1CCN(c2nccc3[nH]c(-c4cccc(OC(F)(F)F)c4)nc23)CC1` has an IC50 (Plasmodium falciparum [1]) of 490 nM.

For `Fc1ccc(-c2nc3c(N4CCOCC4)nccc3[nH]2)cc1F`, the IC50 (Plasmodium falciparum [1]) was 3100 nM.

Compound `O=S1(=O)CCN(CC2CCN(c3nccc4[nH]c(-c5cc(F)cc(F)c5)nc34)CC2)CC1` has an IC50 (Plasmodium falciparum [1]) of 1400 nM, a solubility thermodynamic at 20 h [2] of under 5 µM and a CC50 (CHO) of over 50000 nM.

Work on `CN1CCN(CC2CCN(c3ccnc4[nH]c(-c5cc(F)cc(F)c5)nc34)CC2)CC1` yielded an IC50 (Plasmodium falciparum [1]) of 530 nM and a solubility thermodynamic at 20 h [2] of under 5 µM.

With `CN1CCN(CC2CCN(c3nccc4[nH]c(-c5cccc(OCCN)c5)nc34)CC2)CC1` the IC50 (Plasmodium falciparum [1]) was 2200 nM and the solubility thermodynamic at 20 h [2] was 200 µM (≈ 89.9 µg/mL).

For `Fc1ccc(-c2nc3c(C4CCNCC4)nccc3[nH]2)cc1F`, the IC50 (Plasmodium falciparum [1]) was over 10000 nM and the solubility thermodynamic at 20 h [2] was 200 µM (≈ 62.9 µg/mL).
